Experimental data gathered from unrelated publications.
Each line is one published result; the experiments were not run side by side.
Cell line: HeLa
Read-out: cell growth or viability

CC[C@@]1(OC(=O)[C@@H](N)CCSC)C(=O)OCc2c1cc1n(c2=O)Cc2cc3cc4c(cc3nc2-1)OCO4  IC50 (MTT): 95 nM
N.N.[Cl][Pt][Cl]  IC50 (MTT; 24 h): 2330 nM
Nc1cc(I)c(I)cc1N  IC50 (72 h): 15000 nM
CC[C@@]1(O)C(=O)OCc2c1cc1n(c2=O)Cc2cc3cc4c(cc3nc2-1)OCO4  IC50 (MTT; 72 h): 26 nM
COc1cc(C(=O)c2cc3c(-c4ccccc4)c(OC)ccc3o2)cc(OC)c1OC  IC50: 25000 nM
N#Cc1ccc(NC(=S)NN=Cc2ccccc2)cc1  IC50 (72 h): 67 µg/mL
O=C(Cc1ccc2ccccc2c1)N[C@@H](Cc1ccccc1)C(=O)N[C@@H](Cc1ccccc1)C(=O)N[C@@H](Cc1ccc(OP(=O)(O)O)cc1)C(=O)O  IC50 (MTT; 48 h): > 500000 nM
N#Cc1ccc(NC(=S)NN=Cc2ccc(F)cc2)cc1  IC50 (72 h): 68 µg/mL
CC[C@@]1(OC(=O)[C@@H](N)CCCCN)C(=O)OCc2c1cc1n(c2=O)Cc2cc3cc4c(cc3nc2-1)OCO4  IC50 (MTT): 24 nM
N#Cc1ccc(NC(=S)NN=Cc2ccc(O)cc2)cc1  IC50 (72 h): 91 µg/mL
CC[C@H](C)[C@@H]([C@@H](CC(=O)N1CCC[C@H]1[C@H](OC)[C@@H](C)C(=O)N[C@H](C)[C@@H](O)c1ccccc1)OC)N(C)C(=O)[C@@H](NC(=O)[C@H](C(C)C)N(C)C(=O)OCc1ccc(NC(=O)[C@H](CCCNC(N)=O)NC(=O)[C@@H](NC(=O)CCCCCN2C(=O)CC(SCCC(=O)N[C@@H](Cc3cn(CCOCCNCCCCCCOc4cc(OCCCc5c(C)n[nH]c5C)cc(C(=O)O)c4)nn3)C(=O)NCCCCCC(=O)NCCCC[C@H](NC(=O)N[C@@H](CCC(=O)O)C(=O)O)C(=O)O)C2=O)C(C)C)cc1)C(C)C (stereo partly shown)  IC50 (MTT): 372 nM
CC(C)[C@]12O[C@H]1[C@@H]1O[C@]13[C@]1(O[C@H]1C[C@H]1C4=C(CC[C@@]13C)C(=O)OC4)[C@@H]2O  IC50 (thymidine uptake; 24 h): 12 nM
CC[C@@]1(OC(=O)[C@H](C)N)C(=O)OCc2c1cc1n(c2=O)Cc2cc3cc4c(cc3nc2-1)OCO4  IC50 (MTT): 103 nM
N#Cc1ccc(NC(=S)NN=Cc2ccc([N+](=O)[O-])cc2)cc1  IC50 (72 h): 142 µg/mL
N.N.[Cl][Pt][Cl]  IC50 (MTT; 48 h): 17000 nM
CC[C@H](C)[C@H](N)C(=O)O[C@]1(CC)C(=O)OCc2c1cc1n(c2=O)Cc2cc3cc4c(cc3nc2-1)OCO4  IC50 (MTT): 124 nM
C[C@]12CCC(=O)C[C@@H]1CC[C@@H]1[C@@H]2CC[C@@]2(C)[C@H]1CC[C@]2(C)O  IC50 (MTT; 24 h): 27600 nM
CC[C@@]1(OC(=O)[C@@H]2CCCN2)C(=O)OCc2c1cc1n(c2=O)Cc2cc3cc4c(cc3nc2-1)OCO4  IC50 (MTT): 200 nM
COc1c2c(cc3c1OCO3)[C@]13C=C[C@H](OC)C[C@@H]1[N@](C2)C[C@H]3OC(=O)c1ccoc1  IC50 (WST-1; 48 h): > 10000 nM
